The species entered for experiment [1] is Homo sapiens. The experiment is described as follows: Agonistic activity on human umbilical vein(HUV) in absence of inhibitors. It counts as functional. Summed up:
(§1)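 Human umbilical vein segments; cumulative concentration-response to agonist measured as contraction, run with or without protease inhibitors. Maximal contraction of each segment obtained after washout with U46619 (1 μM).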

Experiment [2] is filed under the species Homo sapiens. The experiment is described as follows: (§2) Agonistic activity on human umbilical vein(HUV) in presence of inhibitors. It counts as functional. An outline of the steps:
as §1

The species named for experiment [3] is Rattus norvegicus. The experiment is described as follows: Agonistic activity on rat uterus(RUT) in absence of inhibitors. It counts as functional. An outline of the steps:
(§3)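 Uterus from female Sprague–Dawley rats (250-300 g) pretreated with diethylstilbestrol 0.1 mg/kg s.c. 18 h before CO2 kill. Tissue placed in Jalon solution (mM: NaCl 154, KCl 5.6, NaHCO3 1.7, MgCl2 1.4, glucose 5.5, CaCl2 0.3). One cumulative concentration-response curve per segment, run with or without protease inhibitors. Maximum per segment taken with angiotensin II (3 μM). Means ± SEM, n = 5; pD2.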

The species entered for experiment [4] is Rattus norvegicus. The experiment can be described thus: (§4) Agonistic activity on rat uterus(RUT) in presence of inhibitors. It counts as functional. An outline of the steps:
as §3

Experiment [5] deals with T1, B2 bradykinin receptor (Homo sapiens, UniProt P30411).
T1 sequence (P30411 whole entry): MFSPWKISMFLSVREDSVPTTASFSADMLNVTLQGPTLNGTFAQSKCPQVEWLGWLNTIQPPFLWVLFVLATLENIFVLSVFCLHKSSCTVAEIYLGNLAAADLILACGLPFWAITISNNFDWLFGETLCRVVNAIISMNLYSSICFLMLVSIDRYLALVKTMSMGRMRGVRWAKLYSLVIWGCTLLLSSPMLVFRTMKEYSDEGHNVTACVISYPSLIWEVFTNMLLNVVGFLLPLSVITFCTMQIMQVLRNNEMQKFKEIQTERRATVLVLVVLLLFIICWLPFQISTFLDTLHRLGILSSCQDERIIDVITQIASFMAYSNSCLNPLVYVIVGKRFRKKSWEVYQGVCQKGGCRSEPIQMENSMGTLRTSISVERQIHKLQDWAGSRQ
The experiment is described as follows: Binding affinity against human cloned Bradykinin receptor B2 expressed in CHO cells using [3H]-bradykinin as radioligand. The format is cell-based. Summed up:
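Membranes of stably transfected CHO cells (human or rat B2 receptor), prepared in 20 mM TES pH 6.8 with 1 mM 1,10-phenanthroline, 140 µg/mL bacitracin and 0.1% BSA, spun at 40 000g. Filtration on PEI-soaked GF/B filters.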

Another experiment deals with T2, B1 bradykinin receptor (Homo sapiens, UniProt P46663).
T2 sequence (P46663 whole entry): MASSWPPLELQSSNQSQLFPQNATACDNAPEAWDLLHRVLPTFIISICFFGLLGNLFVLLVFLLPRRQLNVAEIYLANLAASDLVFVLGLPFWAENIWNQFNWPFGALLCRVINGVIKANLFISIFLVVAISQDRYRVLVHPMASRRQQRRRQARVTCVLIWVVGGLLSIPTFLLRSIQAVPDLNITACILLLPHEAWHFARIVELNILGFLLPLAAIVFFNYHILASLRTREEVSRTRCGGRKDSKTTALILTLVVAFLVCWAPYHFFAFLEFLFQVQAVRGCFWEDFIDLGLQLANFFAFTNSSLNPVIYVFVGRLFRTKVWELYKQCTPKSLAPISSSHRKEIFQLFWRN
The experiment can be described thus: Binding affinity against human cloned Bradykinin receptor B1 expressed in HEK 293 cells using [3H]des-Arg10-[Leu9]-kallidin as radioligand.

Experiment [6] deals with T3, B2 bradykinin receptor (Rattus norvegicus, UniProt P25023).
T3 sequence (P25023 whole entry): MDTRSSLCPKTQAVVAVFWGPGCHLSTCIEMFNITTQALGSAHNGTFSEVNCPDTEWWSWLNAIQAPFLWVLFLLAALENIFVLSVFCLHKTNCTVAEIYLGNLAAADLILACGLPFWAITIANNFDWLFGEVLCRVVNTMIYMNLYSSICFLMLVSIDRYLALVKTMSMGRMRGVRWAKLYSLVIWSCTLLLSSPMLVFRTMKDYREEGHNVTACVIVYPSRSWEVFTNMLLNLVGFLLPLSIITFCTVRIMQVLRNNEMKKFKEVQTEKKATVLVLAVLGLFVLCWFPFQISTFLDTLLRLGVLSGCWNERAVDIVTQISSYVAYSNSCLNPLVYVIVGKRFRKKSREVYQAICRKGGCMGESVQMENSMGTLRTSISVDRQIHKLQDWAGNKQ
The experiment can be described thus: Binding affinity against rat Bradykinin receptor B2 expressed in CHO cells using [3H]-bradykinin as radioligand. The format is cell-based. Summed up: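 Competition binding on membranes from stably transfected CHO cells. Cells were scraped into 20 mM TES pH 6.8 with 1 mM 1,10-phenanthroline, 140 µg/mL bacitracine and 0.1% BSA, and membranes were pelleted at 40 000g for 15 min. […] Bound label was collected by filtration on PEI-presoaked GF/B filters and counted by scintillation. n = 3 or 4.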

The target in experiment [7] is T3, B2 bradykinin receptor. The experiment is described as follows: Binding affinity against rat bradykinin B2 receptors expressed in CHO cells using [3H]bradykinin as radioligand. The format is cell-based. Summed up:
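Membranes of stably transfected CHO cells (human or rat B2 receptor), prepared in 20 mM TES pH 6.8 with 1 mM 1,10-phenanthroline, 140 µg/mL bacitracin and 0.1% BSA, spun at 40 000g. […] Filtration on PEI-soaked GF/B filters. Ki, means ± SEM (n = 3 or 4).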

The species named for experiment [8] is Rattus norvegicus. The description is as §4. It counts as functional, organism-based. The note with it: read-out: pA2 (converted). Summed up:
as §3

For experiment [9], the species on record is Homo sapiens. Described as §2. It counts as functional, organism-based. The note with it: read-out: pA2 (converted). An outline of the steps:
as §1

Where a SMILES comes first, the peptide text is derived from it. [ ]: non-standard residue; d: D form. The star is where a group is joined. X1 = COc1ccc(C[C@@H](CN[C@@H](CCCNC(=N)N)C(=O)O)N*)cc1; Hyp = O=C(O)[C@@H]1C[C@@H](O)CN1; 2Thi = N[C@@H](Cc1cccs1)C(=O)O

As for “H-RPPGFSPFR-OH [BRADYKININ] [listing 1 of 2 here]”, the pD2 came out at 7.4 in the experiment filed under Homo sapiens [1], 7.9 in the experiment listed under Homo sapiens [2], 7.33 in the experiment listed under Rattus norvegicus [3] and 8.3 in the experiment filed under Rattus norvegicus [4].

As usually defined, the Ki is the dissociation constant of the complex between target and ligand, obtained from inhibition or displacement. A high value points to a looser hold on the target. In the case of `N=C(N)NCCC[C@@H](N)C(=O)N[C@@H](CCCNC(=N)N)C(=O)N1CCC[C@H]1C(=O)N1CC(O)C[C@H]1C(=O)NCC(=O)N[C@@H](Cc1cccs1)C(=O)N[C@@H](CO)C(=O)N[C@H]1CSc2ccccc2N(CC(=O)N[C@@H](CCCNC(=N)N)C(=O)O)C1=O` (stereo partly specified), the figures for the inhibitory constant (Ki) on B2 bradykinin receptor [5] and at B1 bradykinin receptor were 162 nM and greater than 10000 nM, respectively.

Compound “H-RPPGFSPFR-OH [BRADYKININ] [listing 2 of 2 here]” gave a Ki on B2 bradykinin receptor [6] of 0.46 nM.

The compound `N=C(N)NCCC[C@H](NC(=O)CN1C(=O)[C@H](NC(=O)[C@H](CO)NC(=O)[C@H](Cc2ccccc2)NC(=O)CNC(=O)[C@@H]2CCCN2C(=O)[C@@H]2CCCN2C(=O)[C@@H](N)CCCNC(=N)N)CSc2ccccc21)C(=O)O` yielded a Ki on B1 bradykinin receptor greater than 10000 nM.

Compound `COc1ccc(C[C@@H](CN[C@@H](CCCNC(=N)N)C(=O)O)NC(=O)[C@@H]2CCCN2C(=O)[C@H](CO)NC(=O)[C@H](Cc2cccs2)NC(=O)CNC(=O)[C@@H]2C[C@@H](O)CN2C(=O)[C@@H]2CCCN2C(=O)[C@@H](N)CCCNC(=N)N)cc1` [LABRADIMIL] (H-RP[Hyp]G[2Thi]SP-X1) yielded a Ki on B2 bradykinin receptor [5] of 19 nM. Moreover, the pD2 in the experiment listed under Homo sapiens [1] turned out to be 6.9; in the experiment filed under Homo sapiens [2] it was 7.1.

In turn, `NC(N)=NCCC[C@@H](N)C(=O)N[C@@H](CCCN=C(N)N)C(=O)N1CCC[C@H]1C(=O)N1C[C@H](O)C[C@H]1C(=O)NCC(=O)N[C@@H](Cc1cccs1)C(=O)N[C@@H](CO)C(=O)N1Cc2ccccc2C[C@@H]1C(=O)N1[C@H](C(=O)N[C@@H](CCCN=C(N)N)C(=O)O)C[C@@H]2CCCC[C@@H]21` [ICATIBANT] came in with a Ki at B2 bradykinin receptor [7] of 0.077 nM. Besides, the Kb is 1.15 nM in the experiment listed under Rattus norvegicus [8] and 6.61 nM in the experiment filed under Homo sapiens [9].

`NC(N)=NCCC[C@@H](N)C(=O)N[C@@H](CCCN=C(N)N)C(=O)N1CCC[C@H]1C(=O)N1CC(O)C[C@H]1C(=O)NCC(=O)N[C@@H](Cc1cccs1)C(=O)N[C@@H](CO)C(=O)N[C@@H]1CSc2ccccc2N(CC(=O)N[C@@H](CCCN=C(N)N)C(=O)O)C1=O` (stereo partly specified): the Ki on B2 bradykinin receptor [7] was 6 nM; on B2 bradykinin receptor [5], 0.7 nM; at B1 bradykinin receptor it was greater than 10000 nM. The pD2 in the experiment listed under Homo sapiens [1] worked out at 6.7; in the experiment filed under Homo sapiens [2], 6.8; in the experiment filed under Rattus norvegicus [3], 7.2; in the experiment filed under Rattus norvegicus [4], 7.5.
